Measured values published in ChEMBL document CHEMBL3085685, “In vitro and in vivo antileishmanial and trypanocidal studies of new N-benzene- and N-naphthalenesulfonamide derivatives” (J Med Chem, 2013).
Calls of active or inactive are those of the source. The calls are words filed in the database; no cut-off is given here.

Test system: Leishmania guyanensis
Test: Leishmanicidal activity against extracellular promastigote stage of Leishmania guyanensis 141/93 assessed as reduction of parasite load after 48 hrs by resazurin dye-based fluorometric analysis
Format: functional, organism-based
Settings: not given
Method in brief: (§1)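 Log-phase promastigotes cultured in Schneider's medium with 20% heat-inactivated FBS at 26 °C, 2.5 × 10^5 per well. DMSO-dissolved compounds added as 2-fold serial dilutions, final DMSO ≤0.2% (v/v), 48 h at 26 °C. Growth read by 2.5 mM resazurin stock, fluorescence 535/590 nm. Triplicate; IC50 by probit analysis.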

SMILES	IC50
O=S(=O)(c1cccc2ccccc12)N1CCc2ccccc2C1	Not Active

Same assay, conditions: Leishmania guyanensis, 141/93, 48 h; read-out: IC50

SMILES	IC50 [µM]
O=[N+]([O-])c1ccc(S(=O)(=O)Nc2cnccn2)cc1	84.2
O=S(=O)(Nc1ccc2[nH]ncc2c1)c1ccc(F)cc1	102
CCCCCCCCCCCCCCCCOP(=O)([O-])OCC[N+](C)(C)C [MILTEFOSINE]	44.6
Cc1cc2cc(NS(=O)(=O)c3cccc4ccccc34)ccc2[nH]1	13.6
O=S(=O)(Nc1ccc2[nH]ncc2c1)c1cccc2ccccc12	52.8
O=S(=O)(Nc1ccc2c[nH]nc2c1)c1ccc(Cl)cc1	46.1
O=S(=O)(Nc1ccc2cn[nH]c2c1)c1ccc(F)cc1	96.3
O=[N+]([O-])c1ccc(S(=O)(=O)Nc2ccc3[nH]ncc3c2)cc1	140
Cc1cc2cc(NS(=O)(=O)c3ccc(F)cc3)ccc2[nH]1	117
O=S(=O)(Nc1ccc2nccnc2c1)c1ccc(F)cc1	29.8
O=[N+]([O-])c1ccc(S(=O)(=O)Nc2ccc3ncsc3c2)cc1	53.7

Test system: Leishmania infantum
Test: Leishmanicidal activity against intracellular amastigote stage of Leishmania infantum MCAN/ES/96/BCN150 infected in mouse J774 cells assessed as reduction of parasite load after 48 hrs by resazurin dye-based fluorometric analysis
Format: functional, organism-based
Settings: Leishmania infantum, MCAN/ES/96/BCN150, J774, 48 h; read-out: IC50
Method in brief: (§2)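 J774 macrophages (5 × 10^4/well) infected with stationary promastigotes at 1:10, 24 h at 33 °C then 24 h at 37 °C, 5% CO2, and washed free of promastigotes. Then 2-fold serial dilutions in triplicate for 48 h at 37 °C. Cells lysed with RPMI with 0.048% HEPES and 0.006% SDS, transformed in Schneider's 3 days at 26 °C, resazurin 3 h, fluorescence 535/590 nm.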

SMILES	IC50 [µM]
CCCCCCCCCCCCCCCCOP(=O)([O-])OCC[N+](C)(C)C [MILTEFOSINE]	23.7

Same assay, conditions: j774

SMILES	IC50
O=[N+]([O-])c1ccc(S(=O)(=O)Nc2cnccn2)cc1	Not Active
O=S(=O)(Nc1ccc2c[nH]nc2c1)c1ccc(Cl)cc1	Not Active
O=S(=O)(Nc1ccc2cn[nH]c2c1)c1ccc(F)cc1	Not Active

Test system: not listed separately
Test: Cytotoxicity against mouse NCTC-929 cells assessed as reduction of cell viability after 24 hrs by resazurin dye-based […]
Settings: not given
Method in brief: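 NCTC clone 929 fibroblasts in DMEM with 10% FBS and 2 mM L-glutamine, plated at 3 × 10^4 cells/well and grown overnight at 37 °C, 5% CO2. Compounds in fresh medium for 24 h, then 2 mM resazurin solution added for 3 h. Absorbance read at 570 and 595 nm; CC50 taken as 50% viability loss versus untreated cells, by probit analysis.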

SMILES	CC50 at 24 h [µM]
O=[N+]([O-])c1ccc(S(=O)(=O)Nc2cnccn2)cc1	317
O=S(=O)(Nc1ccc2c[nH]nc2c1)c1ccc(Cl)cc1	211
O=S(=O)(Nc1ccc2cn[nH]c2c1)c1ccc(F)cc1	223
O=S(=O)(c1cccc2ccccc12)N1CCc2ccccc2C1	> 310

Test system: Trypanosoma cruzi
Test: Trypanocidal activity against bloodstream trypomastigote stage of Trypanosoma cruzi Y infected in BALB/c mouse assessed as reduction of parasitemia at 10 mg/kg/day, ip qd administered for 5 days measured on day 10 post-infection by microscopic analysis relative to control
Format: functional
Parameters: scale not given: the % may be the effect or the level left
Settings: route intraperitoneal
Method in brief: (§3)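 Female BALB/c mice (20–24 g) infected ip with 10^4 Y-strain bloodstream trypomastigotes; only parasitemic animals used. Compounds dissolved in DMSO, freshly diluted in propylene glycol, given ip at 10 mg/kg/day for 5 days from 5 dpi, with an untreated group. Parasitemia counted by Pizzi–Brener in 5 μL tail blood at 5, 8, 10 dpi; mortality checked daily to 30 dpi.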

SMILES	Activity [%]
O=[N+]([O-])c1ccc(S(=O)(=O)Nc2cnccn2)cc1	57
O=S(=O)(Nc1ccc2c[nH]nc2c1)c1ccc(Cl)cc1	14
O=S(=O)(Nc1ccc2cn[nH]c2c1)c1ccc(F)cc1	44

Test system: Leishmania amazonensis
Test: Leishmanicidal activity against extracellular promastigote stage of Leishmania amazonensis MHOM/Br/79/Maria assessed as reduction of parasite load after 48 hrs by resazurin dye-based fluorometric analysis
Format: functional, organism-based
Settings: not given
Method in brief: as §1

SMILES	IC50
O=[N+]([O-])c1ccc(S(=O)(=O)Nc2cnccn2)cc1	Not Active
O=S(=O)(c1cccc2ccccc12)N1CCc2ccccc2C1	Not Active

Same assay, conditions: Leishmania amazonensis, MHOM/Br/79/Maria, 48 h; read-out: IC50

SMILES	IC50 [µM]
O=S(=O)(Nc1ccc2[nH]ncc2c1)c1ccc(F)cc1	116
CCCCCCCCCCCCCCCCOP(=O)([O-])OCC[N+](C)(C)C [MILTEFOSINE]	34.1
Cc1cc2cc(NS(=O)(=O)c3cccc4ccccc34)ccc2[nH]1	7.4
O=S(=O)(Nc1ccc2[nH]ncc2c1)c1cccc2ccccc12	37.7
O=S(=O)(Nc1ccc2c[nH]nc2c1)c1ccc(Cl)cc1	59.1
O=S(=O)(Nc1ccc2cn[nH]c2c1)c1ccc(F)cc1	108
O=[N+]([O-])c1ccc(S(=O)(=O)Nc2ccc3[nH]ncc3c2)cc1	66.7
Cc1cc2cc(NS(=O)(=O)c3ccc(F)cc3)ccc2[nH]1	12.5
O=S(=O)(Nc1ccc2nccnc2c1)c1ccc(F)cc1	14.2
O=[N+]([O-])c1ccc(S(=O)(=O)Nc2ccc3ncsc3c2)cc1	89.6

Test system: Trypanosoma cruzi
Test: Trypanocidal activity against bloodstream trypomastigote stage of Trypanosoma cruzi Y infected in BALB/c mouse assessed as reduction of survival rate at 10 mg/kg/day, ip qd administered for 5 days measured daily until day 30 post-infection
Format: functional, organism-based
Settings: not given
Method in brief: as §3

SMILES	Activity
O=[N+]([O-])c1ccc(S(=O)(=O)Nc2cnccn2)cc1	inactive
O=S(=O)(Nc1ccc2c[nH]nc2c1)c1ccc(Cl)cc1	inactive
O=S(=O)(Nc1ccc2cn[nH]c2c1)c1ccc(F)cc1	inactive

Test system: not listed separately
Test: Selectivity index, ratio of CC50 for mouse NCTC-929 cells to IC50 for extracellular epimastigote stage of Trypanosoma cruzi CL-B5
Format: functional
Settings: not given

SMILES	Ratio CC50/IC50
O=[N+]([O-])c1ccc(S(=O)(=O)Nc2cnccn2)cc1	>4.7
O=S(=O)(Nc1ccc2c[nH]nc2c1)c1ccc(Cl)cc1	>9.9
O=S(=O)(Nc1ccc2cn[nH]c2c1)c1ccc(F)cc1	>196.9

Test system: Trypanosoma cruzi
Test: Trypanocidal activity against bloodstream trypomastigote stage of Trypanosoma cruzi Y infected in BALB/c mouse assessed as reduction of parasitemia at 10 mg/kg/day, ip qd administered for 3 days measured on day 8 post-infection by microscopic analysis relative to control
Format: functional
Parameters: scale not given: the % may be the effect or the level left
Settings: route intraperitoneal
Method in brief: as §3

SMILES	Activity [%]
O=[N+]([O-])c1ccc(S(=O)(=O)Nc2cnccn2)cc1	14
O=S(=O)(Nc1ccc2c[nH]nc2c1)c1ccc(Cl)cc1	-10
O=S(=O)(Nc1ccc2cn[nH]c2c1)c1ccc(F)cc1	-50

Test system: Trypanosoma cruzi
Test: Trypanocidal activity against intracellular amastigote stage of Trypanosoma cruzi CL-B5 infected in mouse NCTC-929 cells assessed as reduction of parasite load after 7 days by CPRG-based colorimetric analysis
Settings: Trypanosoma cruzi, CL-B5, NCTC-929, 168 h; read-out: IC50

SMILES	IC50 [µM]
O=[N+]([O-])c1ccc(S(=O)(=O)Nc2cnccn2)cc1	224
O=S(=O)(Nc1ccc2c[nH]nc2c1)c1ccc(Cl)cc1	12.3
O=S(=O)(Nc1ccc2cn[nH]c2c1)c1ccc(F)cc1	28.5

Test system: not listed separately
Test: Cytotoxicity against mouse J774 cells assessed as reduction of cell viability after 24 hrs by resazurin dye-based fluorometric analysis
Settings: not given
Method in brief: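 J774 macrophages in RPMI 1640 with 10% heat-inactivated FBS, seeded at 5 × 10^4 cells/well and attached 24 h at 37 °C, 5% CO2. Medium swapped for drug dilutions for 24 h. Then 2.5 mM resazurin stock added for 3 h, fluorescence read at 535 nm excitation / 590 nm emission. Triplicate; CC50 from probit analysis.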

SMILES	CC50 at 24 h [µM]
O=[N+]([O-])c1ccc(S(=O)(=O)Nc2cnccn2)cc1	≥ 300
O=S(=O)(Nc1ccc2[nH]ncc2c1)c1ccc(F)cc1	≥ 300
CCCCCCCCCCCCCCCCOP(=O)([O-])OCC[N+](C)(C)C [MILTEFOSINE]	136
Cc1cc2cc(NS(=O)(=O)c3cccc4ccccc34)ccc2[nH]1	24.6
O=S(=O)(Nc1ccc2[nH]ncc2c1)c1cccc2ccccc12	30
O=S(=O)(Nc1ccc2c[nH]nc2c1)c1ccc(Cl)cc1	≥ 300
O=S(=O)(Nc1ccc2cn[nH]c2c1)c1ccc(F)cc1	≥ 300
O=[N+]([O-])c1ccc(S(=O)(=O)Nc2ccc3[nH]ncc3c2)cc1	133
Cc1cc2cc(NS(=O)(=O)c3ccc(F)cc3)ccc2[nH]1	40.4
O=S(=O)(c1cccc2ccccc12)N1CCc2ccccc2C1	≥ 300
O=S(=O)(Nc1ccc2nccnc2c1)c1ccc(F)cc1	43.9
O=[N+]([O-])c1ccc(S(=O)(=O)Nc2ccc3ncsc3c2)cc1	≥ 300

Test system: Leishmania infantum
Test: Leishmanicidal activity against extracellular promastigote stage of Leishmania infantum MCAN/ES/96/BCN150 assessed as reduction of parasite load after 48 hrs by resazurin dye-based fluorometric analysis
Format: functional, organism-based
Settings: not given
Method in brief: as §1

SMILES	IC50
O=S(=O)(c1cccc2ccccc12)N1CCc2ccccc2C1	Not Active

Same assay, conditions: Leishmania infantum, MCAN/ES/96/BCN150, 48 h; read-out: IC50

SMILES	IC50 [µM]
O=S(=O)(Nc1ccc2[nH]ncc2c1)c1ccc(F)cc1	65.4
CCCCCCCCCCCCCCCCOP(=O)([O-])OCC[N+](C)(C)C [MILTEFOSINE]	17.6
Cc1cc2cc(NS(=O)(=O)c3cccc4ccccc34)ccc2[nH]1	11.9
O=S(=O)(Nc1ccc2[nH]ncc2c1)c1cccc2ccccc12	37.3
O=S(=O)(Nc1ccc2c[nH]nc2c1)c1ccc(Cl)cc1	43.5
O=S(=O)(Nc1ccc2cn[nH]c2c1)c1ccc(F)cc1	94.8
O=[N+]([O-])c1ccc(S(=O)(=O)Nc2ccc3[nH]ncc3c2)cc1	61.3
Cc1cc2cc(NS(=O)(=O)c3ccc(F)cc3)ccc2[nH]1	34.5
O=S(=O)(Nc1ccc2nccnc2c1)c1ccc(F)cc1	33.4
O=[N+]([O-])c1ccc(S(=O)(=O)Nc2ccc3ncsc3c2)cc1	85.5

Test system: Leishmania amazonensis
Test: Leishmanicidal activity against intracellular amastigote stage of Leishmania amazonensis MHOM/Br/79/Maria infected in mouse J774 cells assessed as reduction of parasite load after 48 hrs by resazurin dye-based fluorometric analysis
Format: functional, organism-based
Settings: Leishmania amazonensis, MHOM/Br/79/Maria, J774, 48 h; read-out: IC50
Method in brief: as §2

SMILES	IC50 [µM]
CCCCCCCCCCCCCCCCOP(=O)([O-])OCC[N+](C)(C)C [MILTEFOSINE]	20.9

Same assay, conditions: j774

SMILES	IC50
O=[N+]([O-])c1ccc(S(=O)(=O)Nc2cnccn2)cc1	Not Active
O=S(=O)(Nc1ccc2c[nH]nc2c1)c1ccc(Cl)cc1	Not Active
O=S(=O)(Nc1ccc2cn[nH]c2c1)c1ccc(F)cc1	Not Active

Test system: Leishmania braziliensis
Test: Leishmanicidal activity against extracellular promastigote stage of Leishmania braziliensis 2903 assessed as reduction of parasite load after 48 hrs by resazurin dye-based fluorometric analysis
Format: functional, organism-based
Settings: not given
Method in brief: as §1

SMILES	IC50
O=S(=O)(c1cccc2ccccc12)N1CCc2ccccc2C1	Not Active

Same assay, conditions: Leishmania braziliensis, 2903, 48 h; read-out: IC50

SMILES	IC50 [µM]
O=[N+]([O-])c1ccc(S(=O)(=O)Nc2cnccn2)cc1	61.5
O=S(=O)(Nc1ccc2[nH]ncc2c1)c1ccc(F)cc1	86.6
CCCCCCCCCCCCCCCCOP(=O)([O-])OCC[N+](C)(C)C [MILTEFOSINE]	7.6
Cc1cc2cc(NS(=O)(=O)c3cccc4ccccc34)ccc2[nH]1	11.6
O=S(=O)(Nc1ccc2[nH]ncc2c1)c1cccc2ccccc12	39.7
O=S(=O)(Nc1ccc2c[nH]nc2c1)c1ccc(Cl)cc1	35.6
O=S(=O)(Nc1ccc2cn[nH]c2c1)c1ccc(F)cc1	88.8
O=[N+]([O-])c1ccc(S(=O)(=O)Nc2ccc3[nH]ncc3c2)cc1	80.8
Cc1cc2cc(NS(=O)(=O)c3ccc(F)cc3)ccc2[nH]1	42.7
O=S(=O)(Nc1ccc2nccnc2c1)c1ccc(F)cc1	13.4
O=[N+]([O-])c1ccc(S(=O)(=O)Nc2ccc3ncsc3c2)cc1	31

Test system: Trypanosoma cruzi
Test: Trypanocidal activity against extracellular epimastigote stage of Trypanosoma cruzi CL-B5 assessed as reduction of parasite load after 72 hrs by CPRG-based colorimetric analysis
Settings: not given

SMILES	IC50
O=S(=O)(Nc1ccc2[nH]ncc2c1)c1ccc(F)cc1	Not Active
O=[N+]([O-])c1ccc(S(=O)(=O)Nc2ccc3ncsc3c2)cc1	Not Active

Same assay, conditions: Trypanosoma cruzi, CL-B5, 72 h; read-out: IC50

SMILES	IC50 [µM]
O=[N+]([O-])c1ccc(S(=O)(=O)Nc2cnccn2)cc1	76.1
O=S(=O)(Nc1ccc2c[nH]nc2c1)c1ccc(Cl)cc1	25.9
O=S(=O)(Nc1ccc2cn[nH]c2c1)c1ccc(F)cc1	1.3
O=S(=O)(c1cccc2ccccc12)N1CCc2ccccc2C1	114
